Measured values from ChEMBL document CHEMBL1817655, “Tylosema esculentum extractives and their bioactivity” (Bioorg Med Chem, 2011).
≈ marks a conversion by molar mass, not a printed value.

Legend:
Assay type in all cases: functional
[1] = system: Staphylococcus aureus; test: Antimicrobial activity against Staphylococcus aureus ATCC 9144 after 24 hrs using thiazoyl blue by agar overlay bioautography method
Method in brief: (§1)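 Agar-overlay TLC bioautography. Stock samples (10 mg/mL) were serially diluted to 5.0, 1.0, 0.05 and 0.001 mg/mL, spotted on silica gel TLC plates and dried. Plates were overlaid with Sabouraud dextrose agar seeded with 24-h cultures and run in duplicate. Incubation was 24 h at 37 °C for S. aureus and E. coli, and 25 °C for B. subtilis, P. aeruginosa and C. albicans. Plates were then sprayed with MTT and incubated a further 4 h. MIQ was the lowest loading giving a white inhibition zone.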

[2] = system: Bacillus subtilis; test: Antimicrobial activity against Bacillus subtilis ATCC 6633 after 24 hrs using thiazoyl blue by agar overlay bioautography method; method in brief: as §1
[3] = system: Pseudomonas aeruginosa; test: Antimicrobial activity against Pseudomonas aeruginosa NCTC 10332 after 24 hrs using thiazoyl blue by agar overlay bioautography method; method in brief: as §1
[4] = system: Candida albicans; test: Antimicrobial activity against Candida albicans ATCC 10231 after 24 hrs using thiazoyl blue by agar overlay bioautography method; method in brief: as §1
[5] = system: Escherichia coli; test: Antimicrobial activity against Escherichia coli ATCC 11229 after 24 hrs using thiazoyl blue by agar overlay bioautography method; method in brief: as §1
[6] = system: Radical scavenging activity; test: Antioxidant activity assessed as DPPH radical scavenging activity after 30 mins by spectrophotometric analysisic analysis
Method in brief: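 Methanolic samples (0.005–0.5 mg/mL) were mixed 1:1 by volume with 2% DPPH and incubated in the dark at room temperature. Absorbance at 517 nm was read at 0.5, 1, 3, 6 and 24 h. Percent scavenged = (A_blank − A_sample)/A_blank × 100, with the blank being DPPH without sample. Ascorbic acid served as reference. Run in triplicate.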

[7] = Antioxidant activity assessed as H2O2 scavenging activity at 12.5 to 250 ug/mL after 30 mins by spectrophotometric analysisic analysis
Method in brief: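 Hydrogen peroxide (32.7 mM in PBS, pH 7.4; 0.6 mL) was combined with 0.05–1 mL of 1 mg/mL extract or standard (gallic acid, ascorbic acid) and made up to 4 mL with water. A230 was read before and after 30 min. Background correction used buffer without peroxide. Percent scavenged = (A0 − A1)/A0 × 100.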

SMILES	MIC [1] [µg]	MIC [2] [µg]	MIC [3] [µg]	MIC [4] [µg]	MIC [5] [µg]	EC50 [6] [µg/mL]	Activity [7] [%]
CCO[C@@H]1[C@@H](O)[C@H](O)[C@@H](CO)O[C@@H]1O	50	50	50	50	50	–	–
O=C1O[C@H]([C@@H](O)CO)C(O)=C1O [ASCORBIC ACID]	–	–	–	–	–	41.08 (≈ 233 µM)	> 50
CCCCCCCCCCCCCCCCCCCCCC(=O)O [BEHENIC ACID]	50	50	50	50	50	–	–
CC[C@H](CC[C@@H](C)[C@H]1CC[C@H]2[C@@H]3CC=C4C[C@@H](O)CC[C@]4(C)[C@H]3CC[C@]12C)C(C)C [BETA-SITOSTEROL]	50	50	50	50	50	–	–
O=C(N[C@H](CO)[C@H](O)c1ccc([N+](=O)[O-])cc1)C(Cl)Cl [CHLORAMPHENICOL]	0.001	0.001	0.001	0.001	0.001	–	–
O=C(O)c1cc(O)c(O)c(O)c1 [GALLIC ACID]	50	50	50	50	50	1.85 (≈ 10.9 µM)	> 50
O=C1C=C2C=C[C@@H](O)[C@H](O)[C@H]2O1 [GRIFFONILIDE]	50	50	50	50	50	–	–
N#C/C=C1/C=C[C@@H](O)[C@H](O)[C@H]1O[C@@H]1O[C@H](CO)[C@@H](O)[C@H](O)[C@H]1O [GRIFFONIN]	50	50	50	50	50	–	–
CCCCCCCC/C=C\CCCCCCCC(=O)O [OLEIC ACID]	50	50	50	50	50	–	–
O=C(O)c1ccc(O)c(O)c1 [PROTOCATECHUIC ACID]	50	50	50	50	50	–	–
OC[C@H]1O[C@@](CO)(O[C@H]2O[C@H](CO)[C@@H](O)[C@H](O)[C@H]2O)[C@@H](O)[C@@H]1O [SUCROSE]	50	50	50	50	50	–	–
